Results filed as inconclusive are left out.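 The calls were made as follows, unless noted: active = cell viability at or below a set limit in both duplicate runs, the limit being the all-compound median minus 4 SD (cut at about 23% in these data, passing the limit was not always enough); inconclusive = no clear call, values can overlap the other calls; inactive = the rest.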
Key:
[1] = OD615 S. cerevisiae growth inhibition, permissive medium, pilot counter-assay, permissive growth control for S. cerevisiae lifespan shortening project (AID 705;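 active = growth inhibition above 25% in both replicates, a cutoff set 3 SD above the mean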); details: OD615, 24 h, at 10 µM, hits give high values
Procedure, shortened: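 System: engineered DeaD yeast; Medium: permissive raffinose/galactose medium; Compound dosing: 10 µM single dose, 0.25% DMSO; Incubation: 4 h cell pre-growth, 24 h exposure at 30 °C; Technique: OD at 615 nm; Evaluation: growth inhibition from lowered OD615 after 24 h.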

[2] = Restrictive medium S. cerevisiae growth inhibition, OD615, pilot screen of yeast lifespan reduction project, restrictive growth control (AID 706;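 active = growth inhibition above a set limit, 3 SD over mean compound inhibition, in both replicates, cut at about 43% in these data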;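 also: modified DeaD lifespan yeast strain shifted to restrictive glucose medium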); details: OD615, 48 h, at 10 µM, hits give high values
Procedure, shortened: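 Material: modified S. cerevisiae; buffer or medium: CSMM-D glucose medium; doses: one concentration, 10 µM final, 0.25% DMSO; incubation: 48 h compound exposure at 30 °C; detection: optical density at 615 nm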

[3] = viability gain of MRP-1-high H69AR cells under doxorubicin, pilot screen, MRP-1 activator project, CellTiter-Glo, duplicate (AID 807;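 active = viability increase at or above a cutoff of the median across tested compounds plus 3 SD, cut at about 8.5% in these data, passing the limit was not always enough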;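 also: compound pretreatment 18-22 h then 72 h combined with doxorubicin; 0% = doxorubicin alone and 100% = vehicle without doxorubicin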); details: H69AR viability with doxorubicin, CellTiter-Glo luminescence; at 10 µM; hits give high values
[4] = growth suppression of beta-catenin knockout HCT116, pilot screen, human colon tumor cells (AID 823); details: CellTiter-Glo, 60 h, at 10 µM, hits give low values;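 also: 0% = wells killed by 20 µM Hyamine and 100% = untreated DMSO cell wells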
[5] = growth suppression of PTEN-deleted HCT116, pilot screen, cell-based, HCT116 clonal line, CellTiter-Glo (AID 824;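 active = viability at or below 27.92% in each of two runs, the all-compound median minus 4 SD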;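 also: 0% = 20 µM Hyamine control and 100% = vehicle cell control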); details: 60 h, at 10 µM, hits give low values
[6] = inhibitors of the yeast RAM network, pilot screen, dse1pr::URA3 reporter, 5-FOA selection (AID 869;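 active = inhibition over a set limit, the all-compound mean plus 3 SD, in both replicate runs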;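 also: 0% = DMSO wells with no growth and 100% = 10 µM 1-NA-PP1 with full growth; RAM network block rescues cells from 5-FOA so hits raise OD615 growth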); details: S. cerevisiae dse1pr::URA3 5-FOA growth, OD615, 2 d; at 10 µM; hits give high values; strain carries analog-sensitive mutant Cbk1 kinase
[7] = RAM signaling pathway blockade in yeast – S. cerevisiae, Pdr1DBD-CYC8 efflux-inhibited sensitized strain, primary screen (AID 1298;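 active = RAM network inhibition above 8.4% in each of two replicates, 3 SD over the compound average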;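 also: 0% = DMSO untreated cells without growth and 100% = 10 µM 1-NA-PP1 full growth; higher means more yeast growth rescued from 5-FOA killing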); details: S. cerevisiae cbk1-as DSE1-URA3 strain, 5-FOA growth OD615, 2 d; at 50 µM; hits give high values

Cn1c(=O)oc2cc(S(=O)(=O)NCc3ccccn3)ccc21
inactive: growth inhibition [1] -20.9% | growth inhibition [2] -20.2% | viability increase [3] 0.44% | viability [4] 96.5% | viability [5] 101% | inhibition [6] 3.3% | RAM network inhibition [7] 4.32%

CCOc1ccc(NS(=O)(=O)c2ccc3[nH]c(=O)oc3c2)cc1
inactive: growth inhibition [1] -11.6% | growth inhibition [2] -10.5% | viability increase [3] 1.01% | viability [4] 101% | viability [5] 92.6% | inhibition [6] 3.46% | RAM network inhibition [7] 4.48%

COC(=O)c1ccc(C2c3c(n[nH]c3C)C(=O)N2c2ccc(C)cc2)cc1 (configuration not stated)
inactive: growth inhibition [1] 10.6% | growth inhibition [2] -0.115% | viability increase [3] 0.79% | viability [4] 70.6% | viability [5] 86.4% | inhibition [6] 0.34% | RAM network inhibition [7] 0.36%

COC(=O)COC(=O)CC(CC(N)=O)c1ccccc1 (configuration not stated)
inactive: growth inhibition [1] -8.58% | growth inhibition [2] -0.775% | viability increase [3] -0.29% | viability [4] 95% | viability [5] 102% | inhibition [6] 2.13% | RAM network inhibition [7] 3.07%

O=C(NCCc1ccccc1)c1ccc2c(c1)N(Cc1ccccc1)C(=O)CS2=O (configuration not stated)
inactive: growth inhibition [1] 0.9% | growth inhibition [2] -2.98% | viability increase [3] 0.8% | viability [4] 96.3% | viability [5] 88.7% | inhibition [6] 0.2% | RAM network inhibition [7] 3.6%

Cc1nc2ccc(S(=O)(=O)NC(C(=O)N3CCCCCC3)C(C)C)cc2s1 (configuration not stated)
inactive: growth inhibition [1] -11.3% | growth inhibition [2] -4.58% | viability increase [3] -1.12% | viability [4] 97.5% | viability [5] 87.8% | inhibition [6] 2.01% | RAM network inhibition [7] 2.77%

CCOC(=O)C1C(=O)Oc2ccc3ccccc3c2C1C1CCOC1=O (configuration not stated)
inactive: growth inhibition [1] -5.13% | growth inhibition [2] -1.85% | viability increase [3] -2.53% | viability [4] 99.5% | viability [5] 97.6% | inhibition [6] 0.105% | RAM network inhibition [7] -1.08%

C=CCn1c(SCCCC)nc(O)cc1=O
inactive: growth inhibition [1] 1.55% | growth inhibition [2] 8.79% | viability increase [3] -0.11% | viability [4] 105% | viability [5] 102% | inhibition [6] 0.02% | RAM network inhibition [7] -0.21%

COc1ccc(F)cc1S(=O)(=O)Nc1ccc2c(c1)OCCO2
inactive: growth inhibition [1] -3.12% | growth inhibition [2] -5.07% | viability increase [3] -1.33% | viability [4] 91.1% | viability [5] 86.6% | inhibition [6] 2.45% | RAM network inhibition [7] 2.35%

O=C1C=C(N(CCO)CCO)C2(CCCCC2)O1
inactive: growth inhibition [1] -14.1% | growth inhibition [2] -18.7% | viability increase [3] -1.83% | viability [4] 90.1% | viability [5] 96% | inhibition [6] 1.23% | RAM network inhibition [7] 2%

O/N=C1/CCCSc2ccccc21
inactive: growth inhibition [1] -7.19% | growth inhibition [2] -16.8% | viability increase [3] -1.24% | viability [4] 96.6% | viability [5] 97.9% | inhibition [6] 0.95% | RAM network inhibition [7] 2.18%

Nc1ccccc1SCc1cn2cccnc2n1
inactive: growth inhibition [1] 1.29% | growth inhibition [2] 12% | viability increase [3] -2.43% | viability [4] 109% | viability [5] 98% | inhibition [6] 2.13% | RAM network inhibition [7] 3.55%

COC(=O)c1ccc2[nH]c(C)cc(=O)c2c1
inactive: growth inhibition [1] -15.1% | growth inhibition [2] -24.1% | viability increase [3] -0.51% | viability [4] 99.8% | viability [5] 90.9% | inhibition [6] 1.61% | RAM network inhibition [7] 4.64%

CCOC(=O)C(C(=O)OCC)=C1OC(=O)c2ccccc21
inactive: growth inhibition [1] -11.1% | growth inhibition [2] -7.16% | viability increase [3] 0.39% | viability [4] 98.6% | viability [5] 96.4% | inhibition [6] 2.19% | RAM network inhibition [7] 2.35%

COc1ccc(C2C(C(=O)N3CCN(c4ccc(OC)cc4)CC3)c3ccccc3C(=O)N2C)cc1 (configuration not stated)
inactive: growth inhibition [1] 1.52% | growth inhibition [2] -0.315% | viability increase [3] -0.98% | viability [4] 60.6% | viability [5] 61.9% | inhibition [6] 0.215% | RAM network inhibition [7] 0.86%

CCOC(=O)N1CCC(NC(=O)C2CCCN(Cc3nc(-c4cccc(Cl)c4)oc3C)C2)CC1 (configuration not stated)
inactive: growth inhibition [1] -13.4% | growth inhibition [2] -23.4% | viability increase [3] -5.39% | viability [4] 40.4% | viability [5] 49.5% | inhibition [6] 0.715% | RAM network inhibition [7] 3.95%

COc1ccc(C2CC(C(F)(F)F)n3ncc(C(=O)O)c3N2)cc1OC (configuration not stated)
inactive: growth inhibition [1] -0.77% | growth inhibition [2] -3% | viability increase [3] 0.06% | viability [4] 97.2% | viability [5] 97.9% | inhibition [6] 0.23% | RAM network inhibition [7] -0.41%

CCOC(=O)N1CCN(S(=O)(=O)c2cccc3nonc23)CC1
inactive: growth inhibition [1] -9.77% | growth inhibition [2] -27.6% | viability increase [3] -1.56% | viability [4] 90.5% | viability [5] 92.2% | inhibition [6] 1.68% | RAM network inhibition [7] 5.47%

Cc1c(C(=O)NCC2CCCO2)oc2ccc(S(=O)(=O)N3CCCCC3)cc12 (configuration not stated)
inactive: growth inhibition [1] -15.5% | growth inhibition [2] -9.72% | viability increase [3] -0.95% | viability [4] 89.9% | viability [5] 92.1% | inhibition [6] 2.4% | RAM network inhibition [7] 1.2%

O=S(=O)(c1ccc(-c2cn3ccccc3n2)cc1)N1CCOCC1
inactive: growth inhibition [1] 1.49% | growth inhibition [2] -12.4% | viability increase [3] -3.55% | viability [4] 86.7% | viability [5] 97.3% | inhibition [6] 1.14% | RAM network inhibition [7] 3.9%

COc1ccc(-n2nc(C(=O)N3CCC(C#N)CC3)c3c4ccccc4n(C)c3c2=O)cc1
inactive: growth inhibition [1] -14.9% | growth inhibition [2] -27% | viability increase [3] -4.6% | viability [4] 92.2% | viability [5] 88.9% | inhibition [6] 1.95% | RAM network inhibition [7] 7.49%

Cc1ccc2oc(=O)c3cc(C(=O)NCCN4CCN(C)CC4)sc3c2c1
inactive: growth inhibition [1] -0.32% | growth inhibition [2] -8.46% | viability increase [3] -1.81% | viability [4] 85.5% | viability [5] 83.5% | inhibition [6] 0.16% | RAM network inhibition [7] 0.45%

COC(=O)CSC1=C(C#N)C(c2ccccc2F)CC(=O)N1 (configuration not stated)
inactive: growth inhibition [1] -9.32% | growth inhibition [2] -6.92% | viability increase [3] -2.29% | viability [4] 92.6% | viability [5] 94.1% | inhibition [6] 1.32% | RAM network inhibition [7] 0.84%

Cc1csc2ncc(C(=O)Nc3ccc(C(F)(F)F)cc3)c(=O)n12
inactive: growth inhibition [1] -10.2% | growth inhibition [2] -17.2% | viability increase [3] -2.44% | viability [4] 84.8% | viability [5] 85.8% | inhibition [6] 3.73% | RAM network inhibition [7] 3.03%

COc1ccc(C)c2sc(=NC(=O)c3ccc(C#N)cc3)n(C)c12
inactive: growth inhibition [1] -5.79% | growth inhibition [2] -17.2% | viability increase [3] -3.95% | viability [4] 85.3% | viability [5] 81.6% | inhibition [6] 0.96% | RAM network inhibition [7] 1.83%

COc1ccc(S(=O)(=O)NCc2ccccc2Cl)cc1OC
inactive: growth inhibition [1] -5.85% | growth inhibition [2] 2.66% | viability increase [3] -1.42% | viability [4] 102% | viability [5] 96.1% | inhibition [6] 1.98% | RAM network inhibition [7] 2.86%

Cc1ccccc1-n1c(C)nc2ccccc21
inactive: growth inhibition [1] -17.5% | growth inhibition [2] -1.88% | viability increase [3] -0.13% | viability [4] 95.9% | viability [5] 93.7% | inhibition [6] 1.79% | RAM network inhibition [7] 1.56%

Cc1cc(C(=O)CN2CC(C)OC(C)C2)c(C)n1-c1ccccc1 (configuration not stated)
inactive: growth inhibition [1] 0.61% | growth inhibition [2] -5.6% | viability increase [3] -1.04% | viability [4] 97.6% | viability [5] 99.6% | inhibition [6] 1.83% | RAM network inhibition [7] 7.04%

CC1Cc2ccccc2N1C(=O)C1CCCN(S(=O)(=O)c2cccc3cccnc23)C1 (configuration not stated)
inactive: growth inhibition [1] -6.46% | growth inhibition [2] -11% | viability increase [3] -5.48% | viability [4] 67.9% | viability [5] 62.2% | inhibition [6] 2.08% | RAM network inhibition [7] 7.93%

Cc1sc2nc(SCC(=O)NCc3ccco3)[nH]c(=O)c2c1C
inactive: growth inhibition [1] -4% | growth inhibition [2] -4.97% | viability increase [3] -3.92% | viability [4] 106% | viability [5] 101% | inhibition [6] 2.67% | RAM network inhibition [7] 5.12%

CSc1ccccc1NC(=O)c1cnc2scc(C)n2c1=O
inactive: growth inhibition [1] -16.8% | growth inhibition [2] 3.44% | viability increase [3] -2.05% | viability [4] 87.1% | viability [5] 88.1% | inhibition [6] 0.665% | RAM network inhibition [7] 3.71%

O=S(=O)(c1ccccc1)n1ccc2ccccc21
inactive: growth inhibition [1] -3% | growth inhibition [2] 5.11% | viability increase [3] -5.11% | viability [4] 87.4% | viability [5] 89.1% | inhibition [6] 0.255% | RAM network inhibition [7] 6.25%

CCOC(=O)N1CCN(C(=O)C2CCN(Cc3nc(-c4ccccc4C)oc3C)CC2)CC1
inactive: growth inhibition [1] -13.5% | growth inhibition [2] -31.5% | viability increase [3] -1.65% | viability [4] 85.3% | viability [5] 88% | inhibition [6] 0.75% | RAM network inhibition [7] 1.63%

O=C1CSC(c2nn(-c3ccccc3)cc2-c2cc3ccccc3oc2=O)N1Cc1ccco1 (configuration not stated)
inactive: growth inhibition [1] -1.13% | growth inhibition [2] 1.33% | viability increase [3] -4.75% | viability [4] 77.4% | viability [5] 76.9% | inhibition [6] 2.16% | RAM network inhibition [7] 2.95%

COc1ccc(NC(=O)CSc2nnc(Cn3c(=O)sc4ccccc43)n2C)cc1OC
inactive: growth inhibition [1] -10.7% | growth inhibition [2] -14.9% | viability increase [3] -2.38% | viability [4] 86.5% | viability [5] 92.2% | inhibition [6] 1.91% | RAM network inhibition [7] 4.34%

O=C(c1ccccc1)N1CCN(c2ccc(NCc3ccc4c(c3)OCO4)cc2)CC1
inactive: growth inhibition [1] -15.1% | growth inhibition [2] -14.4% | viability increase [3] -3.84% | viability [4] 64.7% | viability [5] 75.8% | inhibition [6] 1.77% | RAM network inhibition [7] 6.1%

Source: PubChem BioAssay
